The values that follow come from ChEMBL document CHEMBL4425104, “Structure-Based Design of Potent Nicotinamide Phosphoribosyltransferase Inhibitors with Promising in Vitro and in Vivo Antitumor Activities” (J Med Chem, 2016).

Data set [1] addresses T1, Nicotinamide phosphoribosyltransferase (Homo sapiens, UniProt P43490). As to the kind of experiment: Inhibition of recombinant NAMPT (unknown origin) using nicotinamide as substrate measured every 5 mins for 30 mins in presence of recombinant NMNAT1.
In a further data set the test system is HeLa. Briefly: Cytotoxicity against human HeLa cells assessed as cell growth inhibition after 72 hrs by CCK-8 assay. Format: functional. In outline:
(§1)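 HeLa, MCF7, H1975, U937 and MDA-MB-231 kept in RPMI or DMEM with 10% FBS and 1% pen/strep at 37 °C, 5% CO2. Seeded at 400-800 cells/well in 384-well format, exposed to a concentration series or solvent control for 72 h. CCK-8 added, absorbance read at 450 nm, IC50 fitted from dose-response curves.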

The test system of the next data set is MCF7. As to the kind of experiment: Cytotoxicity against human MCF7 cells assessed as cell growth inhibition after 72 hrs by CCK-8 assay. Format: functional. The following applies: MCF7, 72 h. An outline of the steps:
as §1
(Formazan colour is commonly taken as a measure of viable cells.)

In another data set the test system is NCI-H1975. Briefly: Cytotoxicity against human NCI-H1975 cells assessed as cell growth inhibition after 72 hrs by CCK-8 assay. As to conditions: NCI-H1975, 72 h. Format: functional. An outline of the steps:
as §1

The subject of a further data set is U-937. Briefly: Cytotoxicity against human U937 cells assessed as cell growth inhibition after 72 hrs by CCK-8 assay. Format: functional. As to conditions: U-937, 72 h. In outline: as §1
Data set [2] concerns MDA-MB-231. As to the kind of experiment: Cytotoxicity against human MDA-MB-231 cells assessed as cell growth inhibition after 72 hrs by CCK-8 assay. The class given is functional. As to conditions: MDA-MB-231, 72 h. In outline: as §1
In data set [3] the target is T1, Nicotinamide phosphoribosyltransferase. Briefly: Inhibition of NAMPT in human MCF7 cells assessed as decrease in NAD production after 24 hrs by NAD/NADH Glo assay. Format: cell-based. In outline: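 MCF-7 cells serum-starved over 12 h, then treated with compound or vehicle for 24 h. Washed in ice-cold PBS, lysed in 1% DTAB in 0.2 N NaOH diluted 1:1 with PBS, frozen at -80 °C.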

A short description of data set [4]: Cmax in Sprague-Dawley rat at 5 mg/kg, iv measured up to 24 hrs by LC-MS analysis. The class given is ADME, organism-based. On the set-up: dose 5 mg/kg, route intravenous. The following applies: in vivo.
Data set [5] in a line: Cmax in Sprague-Dawley rat at 25 mg/kg, po measured up to 24 hrs by LC-MS analysis. Format: ADME, organism-based. On the set-up: dose 25 mg/kg, route oral. The following applies: in vivo.
Data set [6] in a line: Tmax in Sprague-Dawley rat at 5 mg/kg, iv by LC-MS analysis. Format: ADME, organism-based. The following applies: in vivo.
Data set [7] in a line: Tmax in Sprague-Dawley rat at 25 mg/kg, po by LC-MS analysis. Format: ADME, organism-based. As to conditions: in vivo.
Data set [8] is described as follows: AUC (0 to infinity) in Sprague-Dawley rat at 5 mg/kg, iv measured up to 24 hrs by LC-MS analysis. Format: ADME, organism-based. Set-up: dose 5 mg/kg, time infinity, route intravenous. As to conditions: in vivo.
Data set [9] is described as follows: AUC (0 to infinity) in Sprague-Dawley rat at 25 mg/kg, po measured up to 24 hrs by LC-MS analysis. The class given is ADME, organism-based. On the set-up: dose 25 mg/kg, route oral, time infinity. The following applies: in vivo.
The nature of data set [10]: Half life in Sprague-Dawley rat at 5 mg/kg, iv by LC-MS analysis. Format: ADME, organism-based. The following applies: in vivo.
Data set [11] is described as follows: Half life in Sprague-Dawley rat at 25 mg/kg, po by LC-MS analysis. Format: ADME, organism-based. As to conditions: in vivo.
Data set [12] can be described thus: Plasma clearance in Sprague-Dawley rat at 5 mg/kg, iv measured up to 24 hrs by LC-MS analysis. The class given is ADME, organism-based.
Data set [13] is described as follows: Plasma clearance in Sprague-Dawley rat at 25 mg/kg, po measured up to 24 hrs by LC-MS analysis. The class given is ADME, organism-based.
Data set [14] in a line: Oral bioavailability in Sprague-Dawley rat at 25 mg/kg measured up to 24 hrs by LC-MS analysis. The following applies: in vivo. The class given is ADME, organism-based.
Data set [15] deals with MDA-MB-231. As to the kind of experiment: Antitumor activity against human MDA-MB-231 cells xenografted in nude SCID mouse assessed as tumor growth inhibition at 15 mg/kg, iv qd administered 4 days per week for 4 weeks. Format: functional. As to conditions: MDA-MB-231, iv, read-out: TGI. An outline of the steps: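 Female SCID nude mice, 6 weeks old, given 1 × 10^6 MDA-MB-231 cells into the lower left mammary fat pad. At 100–300 mm3 tumours, randomised to groups of n = 5 and dosed i.v. at 15 mg/kg or vehicle 4 days a week. Volume = L × W²/2; TGI = [1 − (T − T0)/(C − C0)] × 100 from mean volumes; body weight followed.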
On the technique in general: In xenograft studies the graft and the host belong to different species.

Data set [16] in a line: Toxicity in nude SCID mouse assessed as mortality at 15 mg/kg, iv qd administered 4 days per week for 4 weeks. Format: organism-based. The following applies: in vivo. An outline of the steps:
(§2)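 Female SCID nude mice (6 weeks) bearing MDA-MB-231 orthotopic tumours (1 × 10^6 cells in lower left mammary fat pad). Randomised at tumour volume 100–300 mm3 into vehicle or treatment groups (n = 5). Dosing 15 mg/kg i.v., 4 days a week. Vehicle elsewhere given as 2% DMSO, 4% EtOH, 4% castor oil, 90% water. Body weight and mortality recorded during treatment.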

A short description of data set [17]: Toxicity in nude SCID mouse assessed as body weight loss at 15 mg/kg, iv qd administered 4 days per week for 4 weeks. Format: organism-based. As to conditions: in vivo. An outline of the steps: as §2
A short description of data set [18]: Ratio of Cmax in Sprague-Dawley rat to IC50 for NAMPT in human MCF7 cells. Format: ADME, cell-based.

pIC50: −log10 of the molar value.

T1 sequence (P43490 whole entry): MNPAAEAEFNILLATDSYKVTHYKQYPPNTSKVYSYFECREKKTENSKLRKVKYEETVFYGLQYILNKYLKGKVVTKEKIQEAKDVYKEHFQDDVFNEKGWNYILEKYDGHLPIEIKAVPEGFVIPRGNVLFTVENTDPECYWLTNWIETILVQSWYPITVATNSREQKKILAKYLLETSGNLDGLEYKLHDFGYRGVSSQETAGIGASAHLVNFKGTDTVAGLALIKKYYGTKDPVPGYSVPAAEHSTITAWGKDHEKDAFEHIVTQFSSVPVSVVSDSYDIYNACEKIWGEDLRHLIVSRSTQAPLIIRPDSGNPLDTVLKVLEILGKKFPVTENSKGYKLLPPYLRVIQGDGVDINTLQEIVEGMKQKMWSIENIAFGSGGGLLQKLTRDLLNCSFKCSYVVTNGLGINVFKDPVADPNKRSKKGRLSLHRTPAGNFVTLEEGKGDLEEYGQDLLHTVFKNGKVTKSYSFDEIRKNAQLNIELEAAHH

As a reminder, the pIC50 is −log10 of the IC50, conventionally taken in molar units. One may read the GI50 as the concentration that inhibits growth by half. As a reminder, the Cmax is the highest concentration seen after dosing. The term Tmax denotes the time at which the peak concentration occurs. By AUC(0-inf) is commonly meant total exposure, with the tail of the curve extrapolated. Low readings indicate low exposure, high ones high exposure. Usually half-life stands for how long it takes for the measured level to halve. Usually clearance stands for the rate of elimination divided by the concentration. Read a low clearance as a low capacity for elimination. What is called CL/F is clearance divided by bioavailability, as obtained after extravascular dosing. As a reminder, the bioavailability is dose-corrected exposure relative to a reference, in per cent. A low value points to poor availability. For the compound `CC(C)N(CCc1c[nH]c2ccccc12)Cc1ccc(NCCCCCNC(=O)/C=C/c2cccnc2)cc1`, the figures for the pIC50 in data set [1] and in data set [3] were 7.60 and 9.81, respectively. Also, the GI50 with HeLa is 0.5 nM; in the data set with MCF7, 0.13 nM; with NCI-H1975, 1.61 nM; in the data set on U-937, 0.25 nM; with MDA-MB-231 [2] it was 0.15 nM. The Cmax is 3790 ng/mL in data set [4] and 108 ng/mL in data set [5]. The Tmax amounted to 1.98 min in [6] and 2 h in [7]. In addition, the figures for the AUC(0-inf) in [8] and in data set [9] were 1710 ng·h/mL and 374 ng·h/mL, respectively. Moreover, the results for the half-life in [10] and in data set [11] were 1.55 h and 2.37 h, respectively. This compound also gave a clearance in data set [12] of 49 mL/min/kg. Also, the CL/F in data set [13] is 1140 mL/min/kg. Besides, the bioavailability in [14] amounted to 4.4%. Besides, in the data set on MDA-MB-231 [15], the inhibition in vivo at 15 mg/kg is 73.8%. For the same compound, the Activity entry in data set [16] and in data set [17] was “Non-Toxic” throughout. The Ratio in data set [18] came to 500.
